Experiments:
[1] = Displacement of 5(6)-FAM-mannoside from Escherichia coli FimH by fluorescence polarization assay
[2] = tested on: Escherichia coli; experiment: Inhibition of Escherichia coli FimH-mediated hemagglutinination of guinea pig red blood cells assessed as drug level required for > 90% inhibition of hemagglutinination
[3] = tested on: Escherichia coli; experiment: Selectivity ratio of inhibition of Escherichia coli FimH-mediated hemagglutinination of guinea pig red blood cells to EC50 for Escherichia coli FimH
[4] = tested on: Escherichia coli; experiment: Ratio of alpha-D-heptylmannoside to compound inhibitory activity against Escherichia coli FimH-mediated hemagglutinination of guinea pig red blood cells
[5] = Binding affinity to Escherichia coli FimH by fluorescence polarization assay
Method in brief: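 Competitive fluorescence polarization/anisotropy assay. Compounds from 10 mM DMSO stocks were 2-fold serially diluted to 11 final concentrations of 0–10 μM, in duplicate plates. Mix: 200 nM FimH, 20 nM 5(6)-FAM-labelled mannoside tracer, 50 mM Tris, 100 mM NaCl, 1 mM EDTA, 5 μg BSA, 5 mM BME. Anisotropy was averaged over 100 readings/well and fitted to a one-site competition curve, with a mannoside positive control.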

[6] = Binding affinity to Escherichia coli FimH by surface plasmon resonance assay

| Compound | EC50 [1] | Activity [2] | also measured |
| --- | --- | --- | --- |
| N#Cc1cccc(O[C@H]2O[C@H](CO)[C@@H](O)[C@H](O)[C@@H]2O)c1 | 162 nM | 23 µM | – |
| CS(=O)(=O)Nc1cccc(-c2ccc(O[C@H]3O[C@H](CO)[C@@H](O)[C@H](O)[C@@H]3O)cc2)c1 | 97 nM | 2 µM | – |
| OC[C@H]1O[C@H](OCc2ccccc2)[C@@H](O)[C@@H](O)[C@@H]1O | 187 nM | – | – |
| O=C(c1ccccc1)c1cccc(O[C@H]2O[C@H](CO)[C@@H](O)[C@H](O)[C@@H]2O)c1 | – | 8 µM | – |
| CNC(=O)c1cc(C(=O)NC)cc(-c2ccc(O[C@H]3O[C@H](CO)[C@@H](O)[C@H](O)[C@@H]3O)cc2)c1 | 87 nM | 0.37 µM | Selectivity ratio [3]: 4 |
| Cc1ccc(O[C@H]2O[C@H](CO)[C@@H](O)[C@H](O)[C@@H]2O)cc1 | – | 8 µM | – |
| N#Cc1cccc(-c2ccc(O[C@H]3O[C@H](CO)[C@@H](O)[C@H](O)[C@@H]3O)cc2)c1 | – | 1 µM | – |
| CNS(=O)(=O)c1ccccc1-c1ccc(O[C@H]2O[C@H](CO)[C@@H](O)[C@H](O)[C@@H]2O)cc1 | – | 4 µM | – |
| O=C(NCCOCCOCCNC(=O)c1cccc(-c2ccc(O[C@H]3O[C@H](CO)[C@@H](O)[C@H](O)[C@@H]3O)cc2)c1)c1cccc(-c2ccc(O[C@H]3O[C@H](CO)[C@@H](O)[C@H](O)[C@@H]3O)cc2)c1 | – | – | Ratio [4]: 8 |
| CC(=O)Oc1cccc(O[C@H]2O[C@H](CO)[C@@H](O)[C@H](O)[C@@H]2O)c1 | – | 16 µM | – |
| NC(=O)c1cccc(-c2ccc(O[C@H]3O[C@H](CO)[C@@H](O)[C@H](O)[C@@H]3O)cc2)c1 | 78 nM | 2 µM | – |
| CNC(=O)c1cccc(-c2ccc(O[C@H]3O[C@H](CO)[C@@H](O)[C@H](O)[C@@H]3O)cc2)c1 | 75 nM | 1 µM | – |
| OC[C@H]1O[C@H](Oc2ccc(-c3cccnc3)cc2)[C@@H](O)[C@@H](O)[C@@H]1O | – | 2 µM | – |
| COC(=O)c1cccc(O[C@H]2O[C@H](CO)[C@@H](O)[C@H](O)[C@@H]2O)c1 | 84 nM | 6 µM | – |
| O=[N+]([O-])c1cccc(O[C@H]2O[C@H](CO)[C@@H](O)[C@H](O)[C@@H]2O)c1 | – | 16 µM | – |
| O=C(O)c1cc(C(=O)NCCCCO[C@H]2O[C@H](CO)[C@@H](O)[C@H](O)[C@@H]2O)cc(-c2c3ccc(=O)cc-3oc3cc(O)ccc23)c1 | – | 125 µM | Kd [5]: 170 nM |
| OC[C@H]1O[C@H](Oc2ccc(-c3ccccc3O)cc2)[C@@H](O)[C@@H](O)[C@@H]1O | – | 8 µM | – |
| CS(=O)(=O)Nc1ccccc1-c1ccc(O[C@H]2O[C@H](CO)[C@@H](O)[C@H](O)[C@@H]2O)cc1 | – | 12 µM | – |
| COC(=O)c1cc2cc(O[C@H]3O[C@H](CO)[C@@H](O)[C@H](O)[C@@H]3O)ccc2s1 | – | 2 µM | – |
| OCc1ccc(-c2ccc(O[C@H]3O[C@H](CO)[C@@H](O)[C@H](O)[C@@H]3O)cc2)cc1 | – | 6 µM | – |
| COC(=O)c1cc(O[C@H]2O[C@H](CO)[C@@H](O)[C@H](O)[C@@H]2O)cc(C(=O)OC)c1 | 91 nM | 2 µM | – |

| Compound | EC50 [1] | Activity [2] | also measured |
| --- | --- | --- | --- |
| OC[C@H]1O[C@H](Oc2ccc3ccccc3c2)[C@@H](O)[C@@H](O)[C@@H]1O | – | 6 µM | – |
| COC(=O)Cc1ccc(O[C@H]2O[C@H](CO)[C@@H](O)[C@H](O)[C@@H]2O)cc1 | – | 30 µM | – |
| CC(=O)Nc1ccccc1O[C@H]1O[C@H](CO)[C@@H](O)[C@H](O)[C@@H]1O | – | 125 µM | – |
| COC(=O)c1ccc(-c2cccc(O[C@H]3O[C@H](CO)[C@@H](O)[C@H](O)[C@@H]3O)c2)cc1 | – | 6 µM | – |
| COc1cccc(-c2ccc(O[C@H]3O[C@H](CO)[C@@H](O)[C@H](O)[C@@H]3O)cc2)c1 | – | 1.5 µM | – |
| OC[C@H]1O[C@H](Oc2ccccc2)[C@@H](O)[C@@H](O)[C@@H]1O | 114 nM | 30 µM | – |
| COC(=O)c1ccc(-c2ccc(O[C@H]3O[C@H](CO)[C@@H](O)[C@H](O)[C@@H]3O)cc2)cc1 | 59 nM | 4 µM | – |
| O=C(O)c1cc(C(=O)O)cc(-c2ccc(O[C@H]3O[C@H](CO)[C@@H](O)[C@H](O)[C@@H]3O)cc2)c1 | – | 2 µM | – |
| NC(=O)c1ccccc1-c1ccc(O[C@H]2O[C@H](CO)[C@@H](O)[C@H](O)[C@@H]2O)cc1 | – | 6 µM | – |
| OCc1cccc(-c2ccc(O[C@H]3O[C@H](CO)[C@@H](O)[C@H](O)[C@@H]3O)cc2)c1 | – | 3 µM | – |
| N#Cc1ccccc1O[C@H]1O[C@H](CO)[C@@H](O)[C@H](O)[C@@H]1O | – | 6 µM | – |
| NC(=O)c1ccc(O[C@H]2O[C@H](CO)[C@@H](O)[C@H](O)[C@@H]2O)cc1 | – | 15 µM | – |
| OC[C@H]1O[C@H](Oc2ccc(-c3ccncc3)cc2)[C@@H](O)[C@@H](O)[C@@H]1O | – | 2 µM | – |
| OCc1ccccc1-c1ccc(O[C@H]2O[C@H](CO)[C@@H](O)[C@H](O)[C@@H]2O)cc1 | – | 16 µM | – |
| OC[C@H]1O[C@H](Oc2cccc(Cl)c2)[C@@H](O)[C@@H](O)[C@@H]1O | – | 8 µM | – |
| O=C(O)c1cccc(-c2ccc(O[C@H]3O[C@H](CO)[C@@H](O)[C@H](O)[C@@H]3O)cc2)c1 | 99 nM | 4 µM | – |
| O=[N+]([O-])c1ccc(O[C@H]2O[C@H](CO)[C@@H](O)[C@H](O)[C@@H]2O)cc1 | – | 31 µM | – |
| OC[C@H]1O[C@H](Oc2ccc(-c3cccc(O)c3)cc2)[C@@H](O)[C@@H](O)[C@@H]1O | – | 4 µM | – |
| O=C1Cc2cc(O[C@H]3O[C@H](CO)[C@@H](O)[C@H](O)[C@@H]3O)ccc2O1 | – | 8 µM | – |
| CCCCCCCO[C@H]1O[C@H](CO)[C@@H](O)[C@H](O)[C@@H]1O | 89 nM | 15 µM | Kd [6]: 5 nM |
| CNS(=O)(=O)c1cccc(-c2ccc(O[C@H]3O[C@H](CO)[C@@H](O)[C@H](O)[C@@H]3O)cc2)c1 | – | 1 µM | – |

| Compound | EC50 [1] | Activity [2] | also measured |
| --- | --- | --- | --- |
| COc1ccc(O[C@H]2O[C@H](CO)[C@@H](O)[C@H](O)[C@@H]2O)cc1 | – | 8 µM | – |
| N#Cc1ccc(O[C@H]2O[C@H](CO)[C@@H](O)[C@H](O)[C@@H]2O)cc1 | – | 30 µM | – |
| N#Cc1ccc(-c2ccc(O[C@H]3O[C@H](CO)[C@@H](O)[C@H](O)[C@@H]3O)cc2)cc1 | – | 8 µM | – |
| CCCCO[C@H]1O[C@H](CO)[C@@H](O)[C@H](O)[C@@H]1O [BUTYLALPHAMAN] | 245 nM | 125 µM | Kd [6]: 151 nM |
| COC(=O)c1cc2ccc(O[C@H]3O[C@H](CO)[C@@H](O)[C@H](O)[C@@H]3O)cc2s1 | – | 2 µM | – |
| OC[C@H]1O[C@H](Oc2ccccc2Cl)[C@@H](O)[C@@H](O)[C@@H]1O | – | 4 µM | – |
| CC(=O)Nc1cccc(O[C@H]2O[C@H](CO)[C@@H](O)[C@H](O)[C@@H]2O)c1 | 160 nM | 12 µM | – |
| COC(=O)c1cccc(-c2ccc(O[C@H]3O[C@H](CO)[C@@H](O)[C@H](O)[C@@H]3O)cc2)c1 | 52 nM | 1 µM | – |
| O=[N+]([O-])c1ccc(-c2ccc(O[C@H]3O[C@H](CO)[C@@H](O)[C@H](O)[C@@H]3O)cc2)cc1 | – | 2 µM | – |
| O=C(NCCOCCNC(=O)c1cccc(-c2ccc(O[C@H]3O[C@H](CO)[C@@H](O)[C@H](O)[C@@H]3O)cc2)c1)c1cccc(-c2ccc(O[C@H]3O[C@H](CO)[C@@H](O)[C@H](O)[C@@H]3O)cc2)c1 | – | 0.75 µM | – |
| O=C(O)c1cccc(O[C@H]2O[C@H](CO)[C@@H](O)[C@H](O)[C@@H]2O)c1 | – | 60 µM | – |
| O=c1[nH]c2ccc(O[C@H]3O[C@H](CO)[C@@H](O)[C@H](O)[C@@H]3O)cc2o1 | – | 4 µM | – |
| N#Cc1ccccc1-c1ccc(O[C@H]2O[C@H](CO)[C@@H](O)[C@H](O)[C@@H]2O)cc1 | – | 2 µM | – |
| CC(=O)Nc1ccc(O[C@H]2O[C@H](CO)[C@@H](O)[C@H](O)[C@@H]2O)cc1 | 122 nM | 8 µM | – |
| COC(=O)c1cc(C(=O)OC)cc(-c2ccc(O[C@H]3O[C@H](CO)[C@@H](O)[C@H](O)[C@@H]3O)cc2)c1 | 77 nM | 0.15 µM | Selectivity ratio [3]: 2 |
| CC(=O)Nc1cccc(-c2ccc(O[C@H]3O[C@H](CO)[C@@H](O)[C@H](O)[C@@H]3O)cc2)c1 | 70 nM | 2 µM | – |
| NC(=O)c1cccc(O[C@H]2O[C@H](CO)[C@@H](O)[C@H](O)[C@@H]2O)c1 | – | 16 µM | – |
| OC[C@H]1O[C@H](Oc2ccc(Cl)cc2)[C@@H](O)[C@@H](O)[C@@H]1O | – | 32 µM | – |
| COC(=O)c1ccc(O[C@H]2O[C@H](CO)[C@@H](O)[C@H](O)[C@@H]2O)cc1 | 64 nM | 8 µM | – |
